The source of these data is article PMC4823774 (Bioorganic & medicinal chemistry letters, 2016).

Each structure is given as a SMILES string.

One data set has as its target human mGlu1 (Homo sapiens, UniProt Q13255). Put plainly: Calcium mobilization mGlu1 PAM assay. The format is cell-based. In a few lines:
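Tetracycline-inducible human mGlu1 T-REx-293 cells, induced overnight at 80,000 cells/well with 50 ng/mL tetracycline. Loaded with 1.15 μM Fluo-4 AM in HBSS/20 mM HEPES/2.5 mM probenecid, 45 min, 37 °C. Half-log dilutions or DMSO preincubated 2.5 min, then EC20 glutamate for 1 min. ECmax glutamate on vehicle wells. Peak minus pre-agonist basal fluorescence; concentration-response curve fitting.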

Another data set in a line: CNS penetration. As to conditions: in vivo.
The nature of data set [1]: Rat liver microsome stability and intrinsic clearance. The format is in vitro ADME. The note with it: for stability in rat liver microsomes: in words.
Data set [2] is described as follows: Human liver microsome stability and intrinsic clearance. Type of data set: in vitro ADME. The note with it: for stability in human liver microsomes: in words.
Data set [3] can be described thus: Rat brain homogenate binding. Type of data set: in vitro ADME.
The test system of a further data set is CYP. Put plainly: CYP profile. The format is in vitro ADME.
The nature of another data set: Human plasma stability. Type of data set: in vitro ADME.
Another data set in a line: Rat plasma stability. The format is in vitro ADME.
Data set [4] is described as follows: Clearance in in vitro DMPK assays, species not stated. Type of data set: in vitro ADME.

Chain of human mGlu1 (Q13255 19-1194): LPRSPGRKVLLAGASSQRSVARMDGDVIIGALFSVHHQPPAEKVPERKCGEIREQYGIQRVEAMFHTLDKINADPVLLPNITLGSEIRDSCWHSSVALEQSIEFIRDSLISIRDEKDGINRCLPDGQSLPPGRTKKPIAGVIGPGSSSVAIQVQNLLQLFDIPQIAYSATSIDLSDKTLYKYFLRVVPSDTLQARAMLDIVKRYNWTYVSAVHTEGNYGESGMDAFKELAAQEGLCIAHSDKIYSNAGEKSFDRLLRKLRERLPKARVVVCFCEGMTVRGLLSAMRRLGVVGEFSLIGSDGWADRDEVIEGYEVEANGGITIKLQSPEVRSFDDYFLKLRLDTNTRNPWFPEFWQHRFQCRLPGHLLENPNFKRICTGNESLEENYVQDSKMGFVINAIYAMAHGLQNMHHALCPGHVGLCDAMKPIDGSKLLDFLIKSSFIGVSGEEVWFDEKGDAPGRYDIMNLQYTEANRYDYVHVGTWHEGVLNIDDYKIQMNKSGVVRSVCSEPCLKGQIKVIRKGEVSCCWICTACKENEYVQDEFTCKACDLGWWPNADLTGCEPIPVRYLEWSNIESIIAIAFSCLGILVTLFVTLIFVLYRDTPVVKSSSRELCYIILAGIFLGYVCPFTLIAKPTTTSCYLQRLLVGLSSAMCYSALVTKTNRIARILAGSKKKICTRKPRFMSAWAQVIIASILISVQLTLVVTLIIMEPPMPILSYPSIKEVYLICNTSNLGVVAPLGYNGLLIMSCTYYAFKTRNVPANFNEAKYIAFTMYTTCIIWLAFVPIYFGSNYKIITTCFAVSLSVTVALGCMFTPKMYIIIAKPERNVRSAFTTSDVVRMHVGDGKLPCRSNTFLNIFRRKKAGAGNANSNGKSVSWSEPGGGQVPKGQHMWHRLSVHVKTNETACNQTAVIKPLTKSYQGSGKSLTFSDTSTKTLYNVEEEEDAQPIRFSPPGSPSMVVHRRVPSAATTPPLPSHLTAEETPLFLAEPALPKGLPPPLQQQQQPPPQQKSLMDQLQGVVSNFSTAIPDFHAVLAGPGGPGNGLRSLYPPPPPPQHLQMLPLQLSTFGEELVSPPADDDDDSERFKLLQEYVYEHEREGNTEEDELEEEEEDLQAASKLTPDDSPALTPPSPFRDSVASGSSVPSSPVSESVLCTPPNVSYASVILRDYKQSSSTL

On to `Cc1ccoc1C(=O)Nc1ccc(N2C(=O)[C@H]3CCCC[C@H]3C2=O)c(Cl)c1` [20a], for which, on human mGlu1, the “mGlu1 PAM activity (in words)” value was “inactive”.

In the case of `Cc1ccoc1C(=O)Nc1ccc(N2C(=O)[C@@H]3CCCC[C@H]3C2=O)c(Cl)c1` [20b], the “mGlu1 PAM activity (in words)” value at human mGlu1 was “inactive”.

Regarding `Cc1ccoc1C(=O)Nc1ccc(NC(=O)c2ccccc2C(=O)O)c(Cl)c1` [20c], the “CNS penetration (in words)” value in the data set “CNS penetration” is “not CNS penetrant”.

On to `Cc1ccoc1C(=O)Nc1ccc(N2Cc3ccccc3C2=O)c(Cl)c1` [20e], for which the “stability in rat liver microsomes” value in [1] was “complete stability”. Also, the “stability in human liver microsomes” value in data set [2] is “complete stability”. In addition, on human mGlu1, the “mGlu1 PAM activity (in words)” value is “active”.

For the molecule `Cc1ccoc1C(=O)Nc1ccc(N2Cc3ccccc3C2)c(Cl)c1` [20f], the “mGlu1 PAM activity (in words)” value at human mGlu1 was “active”.

With `Cc1ccoc1C(=O)Nc1ccc(N2C(=O)Cc3ccccc32)c(Cl)c1` [20g], the “mGlu1 PAM activity (in words)” value at human mGlu1 is “inactive”.

As to `Cc1ccoc1C(=O)Nc1ccc(N2CCc3ccccc32)c(Cl)c1` [20h], the “mGlu1 PAM activity (in words)” value at human mGlu1 is “active”.

In the case of `Cc1ccoc1C(=O)Nc1ccc(N2Cc3c(Cl)cccc3C2=O)c(Cl)c1` [21a, N-(3-chloro-4-(4-chloro-1-oxoisoindolin-2-yl)phenyl)-3-methylfuran-2-carboxamide], the brain homogenate binding in data set [3] is more than 99%. Further, in [1], the “stability in rat liver microsomes” value is “hydrolytically stable”. For the same molecule, the CLhep predicted was 54.1 mL/min/kg in data set [1] (liver microsomes) and 8.53 mL/min/kg in data set [2] (liver microsomes). The molecule further gave a CLp in the data set “In vivo rat PK” of 11.1 mL/min/kg. Besides, the “stability in human liver microsomes” value in data set [2] is “hydrolytically stable”. Besides, on human mGlu1 (calcium mobilization, n=3 in triplicate, tables), the “mGlu1 pEC50 (±SEM)” value came to 6.75±0.07.

As to `Cc1ccoc1C(=O)Nc1ccc(N2Cc3c(Cl)cccc3C2=O)cc1F` [22h], at human mGlu1, the EC50 is approximately 1 µM.

`Cc1cccnc1C(=O)Nc1ccc(N2Cc3c(Cl)cccc3C2=O)c(Cl)c1` [22k]: the EC50 at human mGlu1 was approximately 1 µM.

In the case of `Cc1ccoc1C(=O)Nc1ccc(N2C(=O)Cc3ccccc3C2=O)c(Cl)c1` [compound 17], the “CYP profile (in words)” value in the data set with CYP is “clean CYP profile”. The “stability in human plasma” value in “Human plasma stability” is “unstable”. Also, in the data set “Rat plasma stability”, the “stability in rat plasma” value was “unstable”.

Take `Cc1ccoc1C(=O)Nc1ccc(N2C(=O)CCc3ccccc32)c(Cl)c1` [compound 19]: the “clearance (in words)” value in [4] is listed as “supprahepatic”. Also, the “stability in human plasma” value in the data set “Human plasma stability” is on record as “stable”. In “Rat plasma stability”, the “stability in rat plasma” value was “stable”.
